Results published in ChEMBL document CHEMBL1158389, “Highly twisted adamantyl arotinoids: synthesis, antiproliferative effects and RXR transactivation profiles” (Eur J Med Chem, 2009).
Active and inactive are the calls of the source. The calls are words filed in the database; no cut-off is given here.

Assays:
[1] = target: T1, Retinoic acid receptor RXR-alpha (Mus musculus) (UniProt P28700); assay: Transactivation of Gal4-LBD fused mouse RXRalpha (218 to 467) transfected in african green monkey CV1 cells assessed as luciferase activity at 2 uM after 6 hrs by Dual-light chemiluminescent assay relative to 9-cis-retinoic acid; format: cell-based; details: CV-1
T1 sequence (whole entry): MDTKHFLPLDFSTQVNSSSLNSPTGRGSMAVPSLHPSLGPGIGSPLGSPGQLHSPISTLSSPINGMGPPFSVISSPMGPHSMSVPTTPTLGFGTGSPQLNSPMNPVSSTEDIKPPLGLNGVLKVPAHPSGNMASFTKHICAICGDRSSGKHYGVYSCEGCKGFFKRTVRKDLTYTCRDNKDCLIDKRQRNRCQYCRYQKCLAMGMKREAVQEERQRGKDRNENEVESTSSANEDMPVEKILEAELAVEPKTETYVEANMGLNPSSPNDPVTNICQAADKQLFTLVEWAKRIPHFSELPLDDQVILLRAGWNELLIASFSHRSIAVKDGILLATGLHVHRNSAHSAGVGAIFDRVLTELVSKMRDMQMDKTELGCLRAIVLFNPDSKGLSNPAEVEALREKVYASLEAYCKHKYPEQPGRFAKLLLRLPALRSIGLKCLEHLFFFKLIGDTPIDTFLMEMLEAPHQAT
How it was run: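 Transfected CV-1 cells carried Gal4-LBD constructs: hRARα 156–462, hRARβ 169–448, hRARγ 178–454 or mRXRα 218–467. Transfection used 10 ng Gal4-LBD, 100 ng UAS-luciferase and 25 ng β-gal vector. After 16 h the medium was changed to 5% charcoal-treated FBS. Cells were stimulated with 2 μM analog for 6 h (RARα, RARβ, RXRα) or 20 h (RARγ). Reference agonists were 1 μM atRA (RARα) and 1 μM 9cRA (RXRα). Luciferase and β-galactosidase were read by chemiluminescence.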

Jurkat [2] = assay: Antiproliferative activity against human Jurkat T cells at 62.5 nM after 48 hrs by MTT assay; format: functional, cell-based
How it was run: (§1)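 Jurkat T cells were resuspended at 10^5 cells/mL in RPMI with 0.5% FBS (10,000/well) and seeded immediately before dosing at 62.5 nM–2 μM for two days. Viability was read by MTT (4 h, 37 °C), formazan dissolved in 10% SDS/10 mM HCl, A595 with cell-free background subtracted. Values are relative to DMSO controls (≤0.1% v/v); at least two experiments in triplicate.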

Jurkat [3] = assay: Induction of apoptosis in human Jurkat T cells assessed as induction of DEVDase activity at 4 uM after 4 hrs by fluorescence assay; format: functional, cell-based
How it was run: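 Jurkat cells (40,000/well, 10^6 cells/mL, RPMI with 0.5% FBS) were treated for 4 h; controls got 0.1% DMSO. Lysis was in CE buffer (PIPES pH 7, NP-40, cytochalasin B, protease inhibitors) for 30 min at 4 °C. Lysates were mixed with 2x caspase buffer (HEPES pH 7.4, CHAPS, sucrose) holding 100 μM Ac-DEVD-AFC and incubated at 37 °C for 30 min. AFC was read every 2 min, ex 390/em 510 nm.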

[4] = target: T2, Retinoic acid receptor gamma (Homo sapiens) (UniProt P13631); assay: Inhibition of transactivation activity of Gal4-LBD fused human RARgamma (178 to 454) transfected in atRA-stimulated african green monkey CV1 cells at 4 uM after 20 hrs by Dual-light chemiluminescent assay; details: CV-1
T2 sequence (whole entry): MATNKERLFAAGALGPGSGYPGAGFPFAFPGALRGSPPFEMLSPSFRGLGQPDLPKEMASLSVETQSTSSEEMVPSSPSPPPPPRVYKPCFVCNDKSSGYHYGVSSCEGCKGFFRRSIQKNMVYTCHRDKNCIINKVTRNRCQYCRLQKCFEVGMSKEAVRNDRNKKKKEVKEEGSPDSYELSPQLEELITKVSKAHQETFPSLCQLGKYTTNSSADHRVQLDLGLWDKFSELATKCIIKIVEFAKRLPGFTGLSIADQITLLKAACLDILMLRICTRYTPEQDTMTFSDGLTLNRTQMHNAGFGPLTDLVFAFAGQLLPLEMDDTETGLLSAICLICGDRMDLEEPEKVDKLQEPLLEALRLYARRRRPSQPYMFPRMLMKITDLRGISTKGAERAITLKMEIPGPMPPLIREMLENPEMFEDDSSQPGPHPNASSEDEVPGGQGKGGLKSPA

Jurkat [5] = assay: Antiproliferative activity against human Jurkat T cells after 48 hrs by MTT assay
PC-3 = assay: Antiproliferative activity against human PC3 cells at 4 uM after 48 hrs by MTT assay; format: functional; details: PC-3, 48 h
How it was run: (§2)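 Epithelial cancer lines came from ATCC and were seeded the day before in complete medium: PC-3, SkOV3 and A549 at 3,000/well; MiaPaCa-2 and BxPC-3 at 4,000; T-47D and MDA-MB-468 at 5,000. Medium was switched to 0.5% FBS just before exposure to 4 μM. Read-out was MTT (4 h, 37 °C), SDS/HCl solubilisation, A595 minus cell-free blank. Growth inhibition was taken versus DMSO (≤0.1% v/v) controls, ≥2 experiments in triplicate.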

BXPC-3 = assay: Antiproliferative activity against human BxPC3 cells at 4 uM after 48 hrs by MTT assay; format: functional; details: BXPC-3, 48 h; how it was run: as §2
MDA-MB-468 = assay: Antiproliferative activity against human MDA-MB-468 cells at 4 uM after 48 hrs by MTT assay; format: functional; details: MDA-MB-468, 48 h; how it was run: as §2
[6] = target: T1, Retinoic acid receptor RXR-alpha (Mus musculus); assay: Transactivation of Gal4-LBD fused mouse RXRalpha (218 to 467) transfected in african green monkey CV1 cells assessed as luciferase activity at 2 uM after 6 hrs by Dual-light chemiluminescent assay relative to LGD1069; format: cell-based; details: CV-1
Jurkat [7] = assay: Antiproliferative activity against human Jurkat T cells at 2 uM after 48 hrs by MTT assay; format: functional, cell-based; how it was run: as §1

Compound | Activity [1] [%] | Activity (Jurkat [2]) | Activity (Jurkat [3]) | Activity [4] | IC50 (Jurkat [5]) [nM] | inhibition at 4 µM (PC-3) [%] | inhibition at 4 µM (BXPC-3) [%] | inhibition at 4 µM (MDA-MB-468) [%] | Activity [6] [%] | Activity (Jurkat [7])
COCCOCOc1cc(C)c(-c2ccc3cc(C(=O)O)ccc3c2Cl)cc1C12CC3CC(CC(C3)C1)C2 | 45 | inactive | Active | inactive | 707 | 97.6 | 70.2 | 49.9 | 45 | 
COCCOCOc1cc(C)c(-c2ccc(CC(=O)O)cc2Cl)cc1C12CC3CC(CC(C3)C1)C2 |  |  |  | inactive |  | 52.2 | 14 | 25.3 |  | Active
